Consider three compounds from publication PMC3171079 (The Journal of General Physiology, 2011).

Data set [1] deals with Cx26/Cx32T junctional channels. As to the kind of experiment: Parachute assay for gap junctional communication. In kind it is cell-based, rat. The following applies: n = 4–9. In short, it runs like this:
(§1)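 Parachute dye-coupling assay. Connexin-expressing HeLa donor cells were labelled for 30 min at 37°C with 10 µM CM-DiI plus 5 µM calcein-AM, washed in PBS/glucose, trypsinized and seeded at ~1:150 onto semi-confluent unlabelled receiver monolayers. Cells attached for 3 h at 37°C with extracellular taurine. Calcein-positive receivers per DiI-labelled donor were averaged and normalized to control cultures.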

The test system of data set [2] is nontagged Cx26 junctional channels. As to the kind of experiment: Parachute assay for gap junctional communication. In kind it is cell-based. The settings on record: n = 4–9; for Intercellular calcein transfer: extracellular taurine, normalized to control. In short, it runs like this: as §1
In data set [3] the test system is heteromeric Cx26T/Cx32 hemichannels. The data set can be described thus: TSF liposome hemichannel activity. It counts as biochemical, rat. In short, it runs like this: (§2)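 Rat connexins carrying a C-terminal thrombin-site–HA(HN)6 tag were expressed in Tet-On HeLa (1 µg/ml dox, 48 h). Hemichannels were octylglucoside-solubilized, anti-HA immunopurified and reconstituted into PC/PS/rhod-PE liposomes entrapping urea buffer. Taurine was present in iso-osmolar urea/sucrose gradients (300,000 gav, 3 h, 37°C). Bands were followed by rhod-PE fluorescence, densities by refractometry at 25°C. Lower-band fraction was Poisson-corrected and normalized to the preparation maximum.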

For data set [4], the system named is heteromeric Cx26/Cx32T hemichannels. As to the kind of experiment: TSF liposome hemichannel activity. It counts as biochemical, rat. The settings on record: taurine-exposed liposomes. In short, it runs like this: as §2
The subject of data set [5] is the different tagged connexin hemichannels other than Cx26/Cx32T. As to the kind of experiment: Hemichannel calcein uptake by HeLa cells. It counts as cell-based, rat. The settings on record: extracellular taurine, low [Ca2+]ex; n = 3.
Data set [6] relates to Cx26CT–^biotCL3 interaction. The data set can be described thus: CT+CL peptide-binding assay. Set-up: species or system rat.
The subject of data set [7] is untagged heteromeric Cx26/Cx32 hemichannels. The data set can be described thus: TSF liposome hemichannel activity, untagged. The settings on record: with AS treatment. It counts as biochemical.
Data set [8] concerns heteromeric Cx26/Cx32Tc hemichannels. The data set can be described thus: TSF liposome hemichannel activity, tag cleaved. In kind it is biochemical, rat. In short, it runs like this:
(§3)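 Tagged rat hemichannels were anti-HA immunopurified from dox-induced Tet-On HeLa, then cleaved with 2 U thrombin for 18 h at 4°C, leaving LVPR at the C-terminus. They were reconstituted by gel filtration into rhod-PE-labelled liposomes in urea buffer, then centrifuged for 3 h at 37°C through iso-osmolar urea/sucrose gradients containing aminosulfonate. Band densities were read by refractometry. Lower-band fraction was Poisson-corrected, normalized per preparation and pooled.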

A further data set deals with Cx26T/Cx32 hemichannels. As to the kind of experiment: Hemichannel calcein uptake by HeLa cells. In kind it is cell-based, rat. The following applies: extracellular taurine, low [Ca2+]ex; n = 3.
Data set [9] deals with homomeric Cx26T hemichannels. As to the kind of experiment: TSF liposome hemichannel activity. It counts as biochemical, rat. In short, it runs like this: as §2
A further data set has as its system Cx26CL–Cx26CT complex. As to the kind of experiment: 1H-15N HSQC NMR, effect of taurine on CL–CT complex. In kind it is binding, rat. The settings on record: pH 7.0, 42°C.
The test system of data set [10] is hemichannels that contained connexin26 (Cx26), homomeric or with Cx32 (heteromeric). The following applies: cytoplasmic concentrations; ref Tao and Harris, 2004; cited from earlier work.
The subject of data set [11] is homomeric Cx26Tc hemichannels. The data set can be described thus: TSF liposome hemichannel activity, tag cleaved. It counts as biochemical, rat. The following applies: 10 mM taurine; tag cleaved (LVPR left); n = 5–8. In short, it runs like this: as §3
A further data set deals with Cx26CL (15N-labeled). The data set can be described thus: 1H-15N HSQC NMR interaction. In kind it is binding, rat. The settings on record: 10 µM Cx26CL, pH 7.0, 42°C, 6% LPPG, 20 mM MES.
Data set [12] concerns heteromeric Cx26Tc/Cx32 hemichannels. As to the kind of experiment: TSF liposome hemichannel activity, tag cleaved. It counts as biochemical, rat. In short, it runs like this: as §3
In the next data set the test system is Cx26/Cx32T hemichannels. The data set can be described thus: Hemichannel calcein uptake by HeLa cells. In kind it is cell-based, rat. The settings on record: extracellular taurine, low [Ca2+]ex; n = 3.
Data set [13] relates to nontagged Cx26 hemichannels. The data set can be described thus: Hemichannel calcein uptake by HeLa cells. In kind it is cell-based. The settings on record: extracellular taurine, low [Ca2+]ex; n = 3. In short, it runs like this: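 HeLa clone stably expressing nontagged Cx26. Semi-confluent monolayers were washed, then loaded for 30 min at 37°C in low-Ca buffer (0.5 mM CaCl2, 30 mM KCl, 11 mM glucose, Tris pH 7.4) with 100 µM calcein, with or without taurine. Cells were washed in 2 mM Ca buffer and imaged. Dye-containing cells were counted, and each taurine condition was normalized to its own taurine-free control.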

Data set [14] concerns homomeric Cx32Tc hemichannels. As to the kind of experiment: TSF liposome hemichannel activity, tag cleaved. It counts as biochemical, rat. In short, it runs like this:
as §3

For data set [15] the following is noted: 37°C; source not given; cited from earlier work.
For data set [16], the system named is Cx26T/Cx32 junctional channels. As to the kind of experiment: Parachute assay for gap junctional communication. In kind it is cell-based, rat. The settings on record: extracellular taurine; normalized to control; n = 4–9.
Data set [17] relates to untagged homomeric Cx26 hemichannels. As to the kind of experiment: TSF liposome hemichannel activity, untagged. In kind it is biochemical. The following applies: with AS treatment.
Data set [18] concerns homomeric Cx32T hemichannels. As to the kind of experiment: TSF liposome hemichannel activity. It counts as biochemical, rat. The following applies: taurine-exposed liposomes. In short, it runs like this:
as §2

Data set [19] concerns Cx32T junctional channels. The data set can be described thus: Parachute assay for gap junctional communication. In kind it is cell-based, rat. The following applies: extracellular taurine; normalized to control; n = 4–9. In short, it runs like this: as §1
The mark [20] stands for this setting: extracellular HEPES in presence of extracellular taurine.
Where [21] appears, read: up to 50 mM of protonated taurine.
Setting [22] is: tag cleaved (LVPR left), n = 5–8.
The mark [23] stands for this setting: 30 mM taurine, 4 mM Cx26CT, 10 µM Cx26CL.

“Also recorded” adds a separate entry of the source.

For `O=S(=O)(O)CCN1CCN(CCO)CC1` [HEPES], the “Block of taurine effect on junctional channel permeability of calcein” value in data set [1] (setting [20]) is given as “effectively eliminated the taurine effect; also recorded: AS insensitive”. For the same compound, the “Block of taurine effect on junctional calcein transfer” value in data set [2] (setting [20]) was “eliminated by HEPES; also recorded: restored AS insensitivity”.

The term pKa denotes the pH at which an ionisable group is half protonated. `NCCS(=O)(=O)O` [taurine, β-aminosulfonic acid]: the “Pore narrowing (intermediate band in TSF)” value in data set [3] (taurine-exposed liposomes), in data set [4], in data set [8] (taurine-exposed liposomes), in data set [12] (taurine-exposed liposomes), in data set [14] (taurine-exposed liposomes) and in [18] was “do not form intermediate bands” each time. Also, the “Inhibition of hemichannels (TSF)” value in [3] (setting [21]) and in data set [9] (setting [21]) was “not inhibited” in each case. Moreover, the Calcein dye uptake entry (in [5]; in the data set on Cx26T/Cx32 hemichannels) was “absence of effect” in each case. Moreover, in data set [6] (10 µM ^biotCL3, not fit to any standard binding isotherm), the “Taurine concentration for complete dissociation of CL–CT peptides” value was around 5 mM. The “Disruption of CL–CT peptide interaction” value in data set [6] (1 mM taurine, pH 6.5, 10 µM ^biotCL3) was “Approximately 50%”. In addition, the “Effect of taurine on Cx26CT–CL3 interaction” value in data set [6] (10 mM taurine, 10 µM CL peptide) is listed as “substantial but not complete dissociation; also recorded: substantially reduced”. Besides, the “Concentration dependence of disruption of CL–CT interaction” value in data set [6] (pH 6.5 and 7.4, 10 µM ^biotCL3) was “a linear function of the log of taurine concentration”. For the same compound, the “pH dependence of taurine disruption of CL–CT interaction” value in [6] (pH 6.5 versus 7.4, 10 µM ^biotCL3) is recorded as “substantially greater at the lower pH”. The “Occlusion of hemichannels (TSF band shift from lowest to upper band)” value in data set [7] and in data set [17] was “full occlusion of the hemichannels” each time. Besides, the “AS sensitivity of hemichannel activity (TSF)” value was “AS sensitive” in data set [8] (setting [22]) and “AS insensitive” in data set [14] (setting [22]). For the same compound, the Intercellular calcein transfer result is on record as “decreased” in data set [1] (extracellular taurine, normalized to control); “not in the Cx26T/Cx32 cells or the Cx26T cells” in data set [16]; “markedly reduced” in data set [2]; “substantially reduced” in data set [2] (listed as AS); “unchanged compared with controls” in data set [19]. In addition, the “Effect on pore diameter (TSF band density)” value in [9] (10 mM AS (taurine)) is given as “no discernable effect on the pore diameter”. In the data set on Cx26CL–Cx26CT complex (setting [23]), the “Effect on Cx26CL–Cx26CT complex by NMR, Fig. 8 B peaks” value was “a negligible effect of taurine on the Cx26CL–Cx26CT complex”. Also, the “Effect on Cx26CL–Cx26CT complex by NMR, Fig. 8 D peaks” value with Cx26CL–Cx26CT complex (setting [23]) is “move to unique positions in the presence of both taurine and the Cx26CT”. The “Effect on Cx26CL–Cx26CT interaction by NMR, Fig. 8 C peaks” value in the data set with Cx26CL–Cx26CT complex (setting [23]) is “taurine reverses the Cx26CL–Cx26CT interaction at this position”. Further, in the data set with Cx26CL–Cx26CT complex (concluded from NMR), the “Mode of action on Cx26CT–Cx26CL interaction” value is “competitive inhibitor of the interaction between Cx26CT and the Cx26CL”. In addition, the “Inhibition of Cx26-containing hemichannels by cytoplasmic AS” value in [10] is on record as “inhibitory at cytoplasmic concentrations”. The “AS effect on hemichannel activity (TSF)” value in [11] is reported as “remained AS insensitive”. Also, the “Interaction with Cx26CL by NMR (resonance peaks affected)” value with Cx26CL (15N-labeled) (30 mM taurine) is “taurine interacts with the Cx26CL at some residues (peaks iii and iv)”. Further, the “AS inhibition of hemichannel activity (TSF)” value in data set [12] (10 mM taurine, tag cleaved (LVPR left), n = 5–8) is on record as “AS inhibition was restored”. Besides, the “Completeness of inhibition of dye uptake” value in the data set on Cx26/Cx32T hemichannels is reported as “not complete”. Further, the Calcein hemichannel uptake result in [13] is given as “markedly reduced”. Besides, the pKa in data set [15] is given as 8.8.

As for “Cx26CT: peptide with sequence corresponding to the Cx26CT (residues 213–226) (LFIRYCSGKSKRPV)”, the “Interaction with Cx26CL by NMR (resonance peaks affected)” value in the data set with Cx26CL (15N-labeled) (4 mM Cx26CT) is “more resonance peaks are affected by the Cx26CT than by taurine”.
